Assay [1] deals with 4-aminobutyrate aminotransferase, mitochondrial (Sus scrofa) (UniProt P80147). Description: Time dependent inhibition of pig brain GABA-AT using GABA as substrate at 5 mM up to 150 mins. The procedure, abridged: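 Pig brain GABA-AT in 100 mM potassium phosphate pH 7.0 preincubated at 25 °C with β-mercaptoethanol, α-ketoglutarate and compound (5 mM final); aliquots taken at time points into assay solution (GABA, α-ketoglutarate, NADP+, pH 8.6) with excess SSADH; remaining activity from 340 nm NADPH absorbance rate.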

Assay [2] has the same target. Description: Reversible inhibition of pig brain GABA-AT using GABA as substrate at 23 mM.
Assay [3] has the same target. Description: Activity at pig brain GABA-AT assessed as glutamate production at 3 mM preincubated for 20 mins relative to GABA. In a few lines:
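GABA-AT purified from pig brain; substrate tested as turnover substrate in 100 mM potassium pyrophosphate pH 8.6 with α-ketoglutarate; glutamate formed detected by glutamate oxidase/horseradish peroxidase/Amplex Red fluorescence (ex 530, em 590 nm); scaled to glutamate standard curve (0–10 µM); highest rates, between 15 and 25 min, used.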

For assay [4], the target named is 4-aminobutyrate aminotransferase, mitochondrial (Sus scrofa, UniProt P80147). Description: Reversible inhibition of pig brain GABA-AT using GABA as substrate. The procedure, abridged:
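Pig brain GABA-AT, purified in-house, mixed with excess SSADH (from GABase), then inhibitor at several concentrations added in assay buffer: 87 mM potassium pyrophosphate pH 8.6, 6 mM GABA, 5 mM α-ketoglutarate, 1.25 mM NADP+, 3.3 mM β-mercaptoethanol. Rate read directly without preincubation as NADPH absorbance at 340 nm. IC50 from concentration-response fit; Ki via Cheng-Prusoff.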

The source made the active and inactive calls. The calls are words filed in the database; no cut-off is given here.

4-aminobutyrate aminotransferase, mitochondrial (Sus scrofa), sequence (P80147 whole entry): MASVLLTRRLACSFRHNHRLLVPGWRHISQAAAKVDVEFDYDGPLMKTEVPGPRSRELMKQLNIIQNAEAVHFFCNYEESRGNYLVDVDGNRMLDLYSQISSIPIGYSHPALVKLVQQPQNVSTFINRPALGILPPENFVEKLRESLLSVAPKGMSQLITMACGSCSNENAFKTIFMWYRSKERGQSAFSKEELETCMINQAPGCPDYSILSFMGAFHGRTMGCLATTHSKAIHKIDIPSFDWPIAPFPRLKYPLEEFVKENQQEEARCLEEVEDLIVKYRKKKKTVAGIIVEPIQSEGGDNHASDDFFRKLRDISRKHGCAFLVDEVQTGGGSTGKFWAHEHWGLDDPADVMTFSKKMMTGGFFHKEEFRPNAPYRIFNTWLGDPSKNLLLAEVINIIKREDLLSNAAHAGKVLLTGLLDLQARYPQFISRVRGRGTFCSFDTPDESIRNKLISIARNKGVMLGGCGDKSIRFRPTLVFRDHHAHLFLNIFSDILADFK
4-aminobutyrate aminotransferase, mitochondrial, sequence (P80147 whole entry): as above

In the case of `C[C@H](F)[C@@H](N)CCC(=O)O`, the inhibition result in assay [1] and in assay [2] was “inactive” each time. Further, the Activity in assay [3] was determined as 0.11%.
In the case of `C[C@@H](F)[C@@H](N)CCC(=O)O`, the inhibition entry in assay [1] and in assay [2] was “inactive” throughout. The Activity in assay [3] stood at 0.32%.
`C[C@@H](F)[C@H](N)CCC(=O)O`: the inhibition entry in assay [1] and in assay [2] was “inactive” throughout. The Activity in assay [3] worked out at 0.02%.
Consider `N[C@@H]1C=C[C@H](C(=O)O)C1`, for which the Ki (commonly a measure of affinity in units of concentration, obtained from inhibition or displacement) in assay [4] turned out to be 40 µM. This counts as double-digit micromolar.

The values are drawn from ChEMBL document CHEMBL2311384, “Probing the steric requirements of the γ-aminobutyric acid aminotransferase active site with fluorinated analogues of vigabatrin” (Bioorg Med Chem, 2013).
